Measurements reported in ChEMBL document CHEMBL1212739, “Clindamycin-induced CovS-mediated regulation of the production of virulent exoproteins streptolysin O, NAD glycohydrolase, and streptokinase in Streptococcus pyogenes” (2010).
The source made the active and inactive calls. The calls are words filed in the database; no cut-off is given here.

Legend:
[1] = test system: Streptococcus pyogenes; assay: Decrease in nga mRNA expression in drug-resistant Streptococcus pyogenes D2TY isogenic delta covS mutant in BHI-YE supplemented medium at 1 ug/ml by Northern blot analysis; assay type: functional, organism-based
Method in brief: (§1)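 Cells grown static at 37°C in 5 ml BHI-YE, with 1 μg/ml CLI or none added at inoculation, and harvested at OD660 ≈0.8 (late log). Total RNA was DNase-treated. About 1 μg was run on 1% agarose with 1.1 M formaldehyde and blotted to nylon. Probes were 32P-labeled nga, slo, ska, covS or covR DNA, quantified by autoradiography/bioimaging. Triplicate assays from at least two independent cultures.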

[2] = test system: Streptococcus pyogenes; assay: Induction of covS mRNA expression in drug-resistant Streptococcus pyogenes D2TY in BHI-YE supplemented medium at 1 ug/ml by Northern blot analysis; assay type: functional, organism-based; method in brief: as §1
[3] = test system: Streptococcus pyogenes; assay: Induction of two-component sensor kinase CovS expression in drug-resistant Streptococcus pyogenes D2TY delta covS mutant at 1 ug/ml by Northern blot analysis; assay type: functional, organism-based; method in brief: as §1
[4] = test system: Streptococcus pyogenes; assay: Induction of nga mRNA expression in drug-resistant Streptococcus pyogenes D2TY at 1 ug/ml by Northern blot analysis; assay type: functional, organism-based; method in brief: as §1
[5] = test system: Streptococcus pyogenes; assay: Induction of Nga protein production in drug-resistant Streptococcus pyogenes D2TY at 1 ug/ml by Western blot analysis; assay type: functional, organism-based
Method in brief: (§2)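 Strain D2TY or its covS knockout, grown from −80°C stock at 37°C without agitation in 5 ml BHI-YE (0.3% yeast extract) containing protease inhibitor E-64, with or without 1 μg/ml CLI. Supernatant proteins run on SDS-PAGE and blotted to PVDF. Rabbit anti-Slo, anti-Nga or anti-Ska (1:2,000) applied for 16 h at room temperature. HRP goat anti-rabbit IgG (1:2,000) used as secondary. Triplicate assays from at least two independent cultures.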

[6] = test system: Streptococcus pyogenes; assay: Induction of covR mRNA expression in drug-resistant Streptococcus pyogenes D2TY delta covS mutant at 1 ug/ml by Northern blot analysis; assay type: functional, organism-based; method in brief: as §1
[7] = test system: Streptococcus pyogenes; assay: Decrease in ska mRNA expression in drug-resistant Streptococcus pyogenes D2TY isogenic delta covS mutant in BHI-YE supplemented medium at 1 ug/ml by Northern blot analysis; assay type: functional, organism-based; method in brief: as §1
[8] = test system: Streptococcus pyogenes; assay: Decrease in slo mRNA expression in drug-resistant Streptococcus pyogenes D2TY isogenic delta covS mutant in BHI-YE supplemented medium at 1 ug/ml by Northern blot analysis; assay type: functional, organism-based; method in brief: as §1
[9] = test system: Streptococcus pyogenes; assay: Induction of Ska protein production in drug-resistant Streptococcus pyogenes D2TY at 1 ug/ml by Western blot analysis; assay type: functional, organism-based; method in brief: as §2
[10] = test system: Streptococcus pyogenes; assay: Induction of covS mRNA expression in drug-resistant Streptococcus pyogenes D2TY delta covS mutant at 1 ug/ml by Northern blot analysis; assay type: functional, organism-based; method in brief: as §1
[11] = test system: Streptococcus pyogenes; assay: Induction of ska mRNA expression in drug-resistant Streptococcus pyogenes D2TY at 1 ug/ml by Northern blot analysis; assay type: functional, organism-based; method in brief: as §1
[12] = test system: Streptococcus pyogenes; assay: Decrease in Nga protein production in drug-resistant Streptococcus pyogenes D2TY isogenic delta covS mutant in BHI-YE supplemented medium at 1 ug/ml by Western blot analysis; assay type: functional, organism-based; method in brief: as §2
[13] = test system: Streptococcus pyogenes; assay: Decrease in Ska protein production in drug-resistant Streptococcus pyogenes D2TY isogenic delta covS mutant in BHI-YE supplemented medium at 1 ug/ml by Western blot analysis; assay type: functional, organism-based; method in brief: as §2
[14] = test system: Streptococcus pyogenes; assay: Induction of slo mRNA expression in drug-resistant Streptococcus pyogenes D2TY at 1 ug/ml by Northern blot analysis; assay type: functional, organism-based; method in brief: as §1
[15] = test system: Streptococcus pyogenes; assay: Antibacterial activity against Streptococcus pyogenes D2TY; assay type: functional
Method in brief: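 MICs of clindamycin hydrochloride determined for S. pyogenes M1 strain D2TY (STSS clinical isolate) by broth microdilution and by Etest, following CLSI guidelines. Bacteria grown at 37°C without agitation in brain heart infusion broth with 0.3% yeast extract. Resistance breakpoint taken as MIC above 1 μg/ml.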

[16] = test system: Streptococcus pyogenes; assay: Decrease in Slo protein production in drug-resistant Streptococcus pyogenes D2TY isogenic delta covS mutant in BHI-YE supplemented medium at 1 ug/ml by Western blot analysis; assay type: functional, organism-based; method in brief: as §2
[17] = test system: Streptococcus pyogenes; assay: Induction of Slo protein production in drug-resistant Streptococcus pyogenes D2TY at 1 ug/ml by Western blot analysis; assay type: functional, organism-based; method in brief: as §2

## CCC[C@@H]1C[C@@H](C(=O)N[C@@H]([C@H]2O[C@H](SC)[C@H](O)[C@@H](O)[C@H]2O)[C@H](C)Cl)N(C)C1.Cl [CLINDAMYCIN HYDROCHLORIDE]
[1]
  Activity: Active
[2]
  Activity: Active
[3]
  Activity: inactive
[4]
  Activity: Active
[5]
  Activity: Active
[6]
  Activity: inactive
[7]
  Activity: Active
[8]
  Activity: Active
[9]
  Activity: Active
[10]
  Activity: inactive
[11]
  Activity: Active
[12]
  Activity: Active
[13]
  Activity: Active
[14]
  Activity: Active
[15]
  MIC: 256 µg/mL
[16]
  Activity: Active
[17]
  Activity: Active
